# Laboratory results published in ChEMBL document CHEMBL1926614, “Substituted thiazoles V. synthesis and antitumor activity of novel thiazolo[2,3-b]quinazoline and pyrido[4,3-d]thiazolo[3,2-a]pyrimidine analogues” (2012).
# How the values were obtained:
# Format in all cases: functional
# [1] = Cytotoxicity against human breast cancer cells after 48 hrs by coulter counting; conditions: Cancer cell lines
# Summary of the method: (§1)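 NCI 60-cell-line panel covering nine tumour subpanels, tested over a 5-log dose range. Compounds were dissolved in DMSO and diluted in phosphate-buffered saline to a final DMSO below 1%. Wells held 6 × 10⁴ cells/ml and were run in duplicate. Controls contained PBS and DMSO at matching dilutions. Incubation was at 37 °C in humidified 5% CO₂. GI₅₀, TGI and LC₅₀ were reported.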
# NSCLC = test: Cytotoxicity against human NSCLC cells after 48 hrs by coulter counting; summary of the method: as §1
# [2] = Cytotoxicity against human leukemia cells after 48 hrs by coulter counting; conditions: Leukemia cell; summary of the method: as §1
# [3] = Cytotoxicity against human renal cancer cells after 48 hrs by coulter counting; conditions: Cancer cell lines; summary of the method: as §1
# [4] = Cytotoxicity against human prostate cancer cells after 48 hrs by coulter counting; conditions: Cancer cell lines; summary of the method: as §1
# [5] = Cytotoxicity against human CNS cancer cells after 48 hrs by coulter counting; conditions: Cancer cell lines; summary of the method: as §1
# [6] = Cytotoxicity against human ovarian cancer cells after 48 hrs by coulter counting; conditions: Cancer cell lines; summary of the method: as §1
# [7] = Cytotoxicity against human melanoma cells after 48 hrs by coulter counting; conditions: Melanoma cell; summary of the method: as §1
# [8] = Cytotoxicity against human colon cancer cells after 48 hrs by coulter counting; conditions: Cancer cell lines; summary of the method: as §1
# [9] = read-out: LC50 (the source's name)
structure (smiles),measurement,setting,value
O=c1[nH]cc(F)c(=O)[nH]1 [FLUOROURACIL],GI50,[1],76.4 µM
same,TGI,[1],> 100 µM
same,CC50,[1]; [9],> 100 µM
same,GI50,NSCLC,> 100 µM
same,TGI,NSCLC,> 100 µM
same,CC50,NSCLC; [9],> 100 µM
same,TGI,[2],> 100 µM
same,CC50,[2]; [9],> 100 µM
same,GI50,[3],45.6 µM
same,TGI,[3],> 100 µM
same,GI50,[4],22.7 µM
same,TGI,[4],> 100 µM
same,TGI,[5],> 100 µM
same,GI50,[6],61.4 µM
same,TGI,[6],> 100 µM
same,CC50,[6]; [9],> 100 µM
same,GI50,[7],70.6 µM
same,TGI,[7],> 100 µM
same,CC50,[7]; [9],> 100 µM
same,GI50,[8],8.4 µM
same,TGI,[8],> 100 µM
